pEC50: −log10 of the molar value. “Also recorded” adds a separate entry of the source. Like-named read-outs stand apart in the source and are kept apart here. Marks after values point to notes of the source that are not given here.
How the values were obtained:
[1] = system: Influenza A virus H5N1, Influenza A/Vietnam/1203/2004 × A/PR/8/34 (recombinant H5N1); assay: microbe, parasite or virus in culture; type: cell-based; settings: H5N1|PR/8, MDCK
[2] = system: Influenza A virus H1N1, Influenza A/California/7/2009; type: cell-based
NS1-pYES yeast strain = assay: Yeast-based NS1 assay: reversal of NS1-induced slow-growth phenotype; type: cell-based; settings: for restoration of yeast growth (reversal of slow growth phenotype): NS1-pYES strain, 50 μM, 22, 42 and 60 h
IFN-β mRNA = assay: RT-PCR analysis of IFN-β mRNA in MDCK cells; type: cell-based; settings: MDCK infected with A/PR/8/34, MOI 2, 20 μM, 6 h
Procedure, shortened: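 MDCK cells infected with influenza A/PR/8/34 (MOI 2) and incubated with test compound (20 μM) for 6 h, then harvested. IFN-β mRNA detected by RT-PCR, with β-actin mRNA as reference. Poly(I:C)-induced cells were the positive control for IFN-β induction and RT-PCR. Uninfected cells received the same drug treatment and RT-PCR in parallel.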

[3] = system: A/PR/8/34 strain of influenza A virus (H1N1); type: cell-based
[4] = microsomes; for Mouse Liver Microsomal Stability (% remaining) 0 min: 0 h; for Mouse Liver Microsomal Stability (% remaining) 15 min: 0.25 h; for Mouse Liver Microsomal Stability (% remaining) 30 min: 0.5 h
in vitro [5] = settings: dog
in vitro [6] = settings: human, Caco-2, Efflux Ratio
Caco-2 monolayer = settings: human, Caco-2, 2 h
[7] = Mouse liver microsomal stability

SMILES	pEC50 [1]	EC50 [2]	restoration of yeast growth (reversal of slow growth phenotype) (NS1-pYES yeast strain)	restoration of IFN-β mRNA levels in infected cells (IFN-β mRNA)	dose response in the TCID50 assay [3]	Mouse Liver Microsomal Stability (% remaining) 0 min [4]	Mouse Liver Microsomal Stability (% remaining) 15 min [4]	Mouse Liver Microsomal Stability (% remaining) 30 min [4]	CC50 (in vitro [5])	also measured
CCOc1cc(-c2c(C#N)c(O)nc3c2c(C)nn3-c2ccc(F)cc2)ccc1O [Compound 1]	4.55	single digit micromolar								Cytotoxicity towards host MDCK cells (MDCK cells): without toxicity
Cc1ccc(-n2nc(C)c3c(-c4ccc(O)c(O)c4)c(C#N)c(N)nc32)cc1C [Compound 4]		single digit micromolar	show the same behavior	significantly restored IFN-β mRNA levels	successfully decreased viral titer with increasing concentration	100 % remaining	78 % remaining	64 % remaining	24.5 µM	
Cc1nn(-c2ccc(Cl)cc2)c2nc(N)c(C#N)c(-c3ccc(O)c(O)c3)c12 [Compound 6]			show the same behavior	significantly restored IFN-β mRNA levels	successfully decreased viral titer with increasing concentration	100 % remaining	93 % remaining	90 % remaining	24.5 µM	efflux ratio at 2 h (in vitro [6]): 7.78
COc1cc(-c2c(C#N)c(N)nc3c2c(C)nn3-c2ccc(F)cc2)ccc1O [Compound 10]	5.44	single digit micromolar	show the same behavior	significantly restored IFN-β mRNA levels	successfully decreased viral titer with increasing concentration	100 % remaining	74 % remaining	60 % remaining	24.7 µM	
COc1cc(-c2ccnc3c2c(C)nn3-c2ccc(C(F)(F)F)cc2)ccc1O [Compound 32]		sub-micromolar	reversal of the slow growth phenotype; also recorded: reversed	significantly restored IFN-β mRNA levels	successfully decreased viral titer with increasing concentration	100 % remaining	66 % remaining	45 % remaining	19.8 µM	acute toxicity in yeast assay (NS1-pYES yeast strain; 50 μM): does not display acute toxicity; efflux ratio at 2 h (in vitro [6]): 2.29; restoration of IFN-β mRNA levels in infected cells (IFN-β mRNA; listed as C00006): Restores IFN-β mRNA levels; Cytotoxicity towards host MDCK cells (MDCK cells; dog): did not affect cell viability at 5, 10, 50 and 100 μM; Efflux Ratio (Caco-2 monolayer): 1.20^b; selectivity index (SI) [3]: greater than 100 fold; viral suppression (TCID50) [3]: 3 log units
COc1cc(-c2ccnc3c2c(C)nn3-c2cccc(C(F)(F)F)c2)ccc1O [Compound 33]			show the same behavior						24.5 µM	Mouse Liver Microsomal Stability (% remaining) 0 min ([7]; 0 min): 100 % remaining; Mouse Liver Microsomal Stability (% remaining) 15 min ([7]; 15 min): 25 % remaining; Mouse Liver Microsomal Stability (% remaining) 30 min ([7]; 30 min): 16 % remaining
COc1cccc(-c2ccnc3c2c(C)nn3-c2ccc(F)cc2)c1 [Compound 37]										Cytotoxicity towards host MDCK cells (MDCK cells): exhibited cytotoxicity
NC(=O)c1ncn([C@@H]2O[C@H](CO)[C@@H](O)[C@H]2O)n1 [Ribavirin, reference compound]	4.49									

Reference: paper PMC8290212 (Bioorganic & medicinal chemistry letters, 2019)
